In ChEMBL document CHEMBL1154873, “Synthesis and evaluation of the alpha-glucosidase inhibitory activity of 3-[4-(phenylsulfonamido)benzoyl]-2H-1-benzopyran-2-one derivatives” (Eur J Med Chem, 2010) one finds IC50 data, which are given here for 22 compounds.

A value given as a limit tells only on which side of the number the result lay.

The nature of this assay: inhibition of yeast alpha-glucosidase pretreated for 10 mins before maltose challenge measured after 10 mins. More on the design: species or system Saccharomyces cerevisiae. A digest of the protocol:
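0.02 U α-glucosidase with compound in 67 mM potassium phosphate, pH 6.8, preincubated 37 °C 10 min. 0.1 M maltose added, then room temperature 10 min. Glucose detected colorimetrically at A490 against no-compound and no-enzyme/no-compound blanks. Compounds giving over 50% inhibition were retested at eight threefold-diluted concentrations in duplicate, and IC50 was derived by curve fitting.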

What is called IC50 is the midpoint of a concentration-inhibition curve. As to `O=C(c1ccc(NS(=O)(=O)c2ccccc2)cc1)c1cc2cc(Cl)ccc2oc1=O`, the IC50 was > 30 µM. For `COc1cc2cc(C(=O)c3ccc(NS(=O)(=O)c4ccccc4)cc3)c(=O)oc2cc1OC`, the IC50 is > 30 µM. Turning to `Cc1ccc(S(=O)(=O)Nc2ccc(C(=O)c3cc4cc(Br)ccc4oc3=O)cc2)cc1`, the 50% inhibitory concentration (IC50) is > 30 µM. To `O=C(c1ccc(NS(=O)(=O)c2ccccc2)cc1)c1cc2ccccc2oc1=O` belongs 3.28 µM; to `O=C(c1ccc(NS(=O)(=O)c2ccccc2)cc1)c1cc2ccc(O)cc2oc1=O`, 5.77 µM. Consider `Cc1ccc(S(=O)(=O)Nc2ccc(C(=O)c3cc4cc(Br)cc(Br)c4oc3=O)cc2)cc1`, for which the IC50 amounted to 7.73 µM.

For `Cc1ccc(S(=O)(=O)Nc2ccc(C(=O)c3cc4cc(C(C)(C)C)cc(C(C)(C)C)c4oc3=O)cc2)cc1`, the half-maximal inhibitory concentration (IC50) is 10.1 µM. In the case of `COc1ccc2cc(C(=O)c3ccc(NS(=O)(=O)c4ccc(C)cc4)cc3)c(=O)oc2c1`, the half-maximal inhibitory concentration (IC50) is > 30 µM. For the compound `Cc1ccc(S(=O)(=O)Nc2ccc(C(=O)c3cc4ccc(O)cc4oc3=O)cc2)cc1`, the IC50 was 1.12 µM.

Take `O=C(c1ccc(NS(=O)(=O)c2ccccc2)cc1)c1cc2cc(Br)ccc2oc1=O`: the IC50 is > 30 µM. Turning to `O=C(c1ccc(NS(=O)(=O)c2ccccc2)cc1)c1cc2cc(Br)cc(Br)c2oc1=O`, the concentration for half-maximal inhibition (IC50) was > 30 µM. To `CC(C)(C)c1cc(C(C)(C)C)c2oc(=O)c(C(=O)c3ccc(NS(=O)(=O)c4ccccc4)cc3)cc2c1` belongs 7.13 µM; to `COc1ccc2cc(C(=O)c3ccc(NS(=O)(=O)c4ccccc4)cc3)c(=O)oc2c1`, > 30 µM. Turning to `Cc1ccc(S(=O)(=O)Nc2ccc(C(=O)c3cc4ccccc4oc3=O)cc2)cc1`, the IC50 amounted to 3.58 µM. Next, `Cc1ccc(S(=O)(=O)Nc2ccc(C(=O)c3cc4cc(F)ccc4oc3=O)cc2)cc1`: 4.6 µM.

Regarding `Cc1ccc(S(=O)(=O)Nc2ccc(C(=O)c3cc4cc(Cl)ccc4oc3=O)cc2)cc1`, the IC50 is 26.7 µM.

In the case of `CCN(CC)c1ccc2cc(C(=O)c3ccc(NS(=O)(=O)c4ccc(C)cc4)cc3)c(=O)oc2c1`, the IC50 worked out at 0.347 µM. For the compound `COc1cc2cc(C(=O)c3ccc(NS(=O)(=O)c4ccc(C)cc4)cc3)c(=O)oc2cc1O`, the concentration for half-maximal inhibition (IC50) was determined as 0.0645 µM. `COc1cc2cc(C(=O)c3ccc(NS(=O)(=O)c4ccc(C)cc4)cc3)c(=O)oc2cc1OC`: the 50% inhibitory concentration (IC50) turned out to be 5.59 µM.

Regarding `O=C(c1ccc(NS(=O)(=O)c2ccccc2)cc1)c1cc2cc(F)ccc2oc1=O`, the half-maximal inhibitory concentration (IC50) is 7.18 µM.

For `CCN(CC)c1ccc2cc(C(=O)c3ccc(NS(=O)(=O)c4ccccc4)cc3)c(=O)oc2c1`, the IC50 was determined as 0.294 µM. Consider `COc1cc2cc(C(=O)c3ccc(NS(=O)(=O)c4ccccc4)cc3)c(=O)oc2cc1O`, for which the IC50 was found to be 0.199 µM.
